Series [1] can be described thus: Half life in dog liver microsomes at 1 uM pre-incubated for 5 mins followed by NADP+ addition and measured up to 20 mins by LC-MS analysis. Type of series: ADME, Canis lupus familiaris, Microsome. (In general: Liver microsomes are vesicles of endoplasmic reticulum, rich in cytochrome P450 enzymes.)
Series [2] deals with ARH-77. Nature of the series: Antitumour activity against human ARH77 cells xenografted in nude mouse assessed as tumor growth at 5mg/kg, iv dosed at day 1 ,4, 8 ,11, 15 and 18 for 3 weeks and measured every 2 days by caliper method relative to control. Type of series: functional. Summed up: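 Nude mice given subcutaneous 1 × 10^7 ARH77 cells. Randomized at mean tumour 100-150 mm3 into treatment and control groups, n = 5. Dosed i.v. 5 mg/kg on days 1, 4, 8, 11, 15 and 18 for 3 weeks. Tumours sized by caliper, V = length×width²/2, RTV = Vt/V0. T/C% = mean RTV treated / mean RTV control × 100.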

Series [3] is described as follows: Half life in rat liver microsomes at 1 uM pre-incubated for 5 mins followed by NADP+ addition and measured up to 20 mins by LC-MS analysis. The format is ADME, Microsome.
Series [4] in a line: Intrinsic clearance in dog liver microsomes at 1 uM pre-incubated for 5 mins followed by NADP+ addition and measured up to 20 mins by LC-MS analysis. The format is ADME, Canis lupus familiaris, Microsome. To be noted: read-out: CLH.
Series [5] in a line: Potency index, ratio of compound half life in human liver microsomes to carfilzomib half life in human liver microsomes. Type of series: ADME, Microsome.
Series [6] in a line: Intrinsic clearance in human liver microsomes at 1 uM pre-incubated for 5 min followed by NADP+ addition and measured up to 20 mins by LC-MS analysis. The format is ADME, Microsome. The note with it: read-out: CLH. Summed up:
(§1)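 Mixture held 1 µM compound, 0.5 mg/mL microsomal protein (in-house pooled Balb/c mouse or pooled human), 100 mM Tris-HCl pH 7.4, and an NADPH-generating system (5 mM isocitric acid, 0.2 U/mL isocitric dehydrogenase, 5 mM MgCl2, 1 mM NADP+). Preincubated 5 min at 37 °C, started with NADP+, sampled at 0, 5, 10, 20 min. Quenched with cold acetonitrile containing 1 µM phenytoin internal standard. Compound loss measured by LC-MS/MS. Controls omitted NADPH and/or microsomes.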

Series [7] can be described thus: Intrinsic clearance in rat liver microsomes at 1 uM pre-incubated for 5 mins followed by NADP+ addition and measured up to 20 mins by LC-MS analysis. To be noted: read-out: CLH. The format is ADME, Microsome.
A short description of series [8]: Intrinsic clearance in BALB/c mouse liver microsomes at 1 uM pre-incubated for 5 mins followed by NADP+ addition and measured up to 20 mins by LC-MS analysis. Type of series: ADME, Microsome. The note with it: read-out: CLH. The essentials:
as §1

Series [9] can be described thus: Half life in monkey liver microsomes at 1 uM pre-incubated for 5 mins followed by NADP+ addition and measured up to 20 mins by LC-MS analysis. Type of series: ADME, Macaca mulatta, Microsome. The note with it: rhesus monkey.
Series [10] concerns the target T1, Proteasome Macropain subunit MB1 (Homo sapiens, UniProt P28074).
T1 sequence (P28074 whole entry): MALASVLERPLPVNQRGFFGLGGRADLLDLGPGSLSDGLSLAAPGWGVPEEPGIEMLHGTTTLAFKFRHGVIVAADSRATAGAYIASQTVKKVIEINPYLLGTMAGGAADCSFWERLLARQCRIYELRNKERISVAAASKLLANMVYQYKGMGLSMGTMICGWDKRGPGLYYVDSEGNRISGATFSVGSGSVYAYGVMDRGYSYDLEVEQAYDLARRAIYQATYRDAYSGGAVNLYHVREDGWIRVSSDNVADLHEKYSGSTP
Nature of the series: Inhibition of human chymotrypsin-like activity of 20S proteasome using Suc-LLVY-AMC as substrate pre-incubated for 10 mins followed by substrate addition and measured after 1 hr by spectrofluorimetry. The note with it: read-out: IC50.

Series [11] has as its target Voltage-gated inwardly rectifying potassium channel KCNH2 (Homo sapiens, UniProt Q12809). In words: Inhibition of human ERG in HEK293 cells assessed as effect on QT interval. Type of series: cell-based. The note with it: human, hek293.
A short description of series [12]: Intrinsic clearance in monkey liver microsomes at 1 uM pre-incubated for 5 min followed by NADP+ addition and measured up to 20 mins by LC-MS analysis. Type of series: ADME, Macaca mulatta, Microsome. The note with it: rhesus monkey, read-out: CLH.
The test system of series [13] is U-266. In words: Cytotoxicity against human U266B1 cells assessed as cell viability measured after 72 hrs by celltiter96 aqueous cell proliferation assay. The note with it: U-266, 72 h. Type of series: functional, cell-based. Summed up:
(§2)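 Suspension cells in log phase plated at 5000 (RPMI8226) or 10000 (U266B1) cells per well. Viability read after 72 h by MTS-type CellTiter 96 AQueous One assay on a plate reader. IC50 reported, three repeats.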

Series [14] concerns RPMI-8226. Nature of the series: Antitumour activity against luciferase expressing human RPMI8226 cells xenografted in NOD/SCID mouse assessed as tumor growth at 2 mg/kg, iv qd for 21 days by caliper method relative to control. The format is functional. Summed up:
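NOD/SCID mice given subcutaneous 5 × 10^6 luciferase-expressing RPMI-8226 cells. Randomized at mean tumour 100-150 mm3, n = 3 per group. Dosed i.v. 2 mg/kg QD for 3 weeks. Tumour also imaged by IVIS, ROI […] taken 3 min after D-luciferin 150 mg/kg. Caliper volume V = length×width²/2, RTV = Vt/V0. T/C% = mean RTV treated / mean RTV control × 100.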

Series [15] in a line: Half life in human liver microsomes at 1 uM pre-incubated for 5 mins followed by NADP+ addition and measured up to 20 mins by LC-MS analysis. Type of series: ADME, Microsome. The essentials:
as §1

A short description of series [16]: Half life in BALB/c mouse liver microsomes at 1 uM pre-incubated for 5 mins followed by NADP+ addition and measured up to 20 mins by LC-MS analysis. The format is ADME, Microsome. The essentials: as §1
Series [17] concerns RPMI-8226. Nature of the series: Cytotoxicity against human RPMI8226 cells assessed as cell viability measured after 72 hrs by celltiter96 aqueous cell proliferation assay. The note with it: RPMI-8226, 72 h. The format is functional, cell-based. Summed up:
as §2

Chain of Voltage-gated inwardly rectifying potassium channel KCNH2 (Q12809 whole entry): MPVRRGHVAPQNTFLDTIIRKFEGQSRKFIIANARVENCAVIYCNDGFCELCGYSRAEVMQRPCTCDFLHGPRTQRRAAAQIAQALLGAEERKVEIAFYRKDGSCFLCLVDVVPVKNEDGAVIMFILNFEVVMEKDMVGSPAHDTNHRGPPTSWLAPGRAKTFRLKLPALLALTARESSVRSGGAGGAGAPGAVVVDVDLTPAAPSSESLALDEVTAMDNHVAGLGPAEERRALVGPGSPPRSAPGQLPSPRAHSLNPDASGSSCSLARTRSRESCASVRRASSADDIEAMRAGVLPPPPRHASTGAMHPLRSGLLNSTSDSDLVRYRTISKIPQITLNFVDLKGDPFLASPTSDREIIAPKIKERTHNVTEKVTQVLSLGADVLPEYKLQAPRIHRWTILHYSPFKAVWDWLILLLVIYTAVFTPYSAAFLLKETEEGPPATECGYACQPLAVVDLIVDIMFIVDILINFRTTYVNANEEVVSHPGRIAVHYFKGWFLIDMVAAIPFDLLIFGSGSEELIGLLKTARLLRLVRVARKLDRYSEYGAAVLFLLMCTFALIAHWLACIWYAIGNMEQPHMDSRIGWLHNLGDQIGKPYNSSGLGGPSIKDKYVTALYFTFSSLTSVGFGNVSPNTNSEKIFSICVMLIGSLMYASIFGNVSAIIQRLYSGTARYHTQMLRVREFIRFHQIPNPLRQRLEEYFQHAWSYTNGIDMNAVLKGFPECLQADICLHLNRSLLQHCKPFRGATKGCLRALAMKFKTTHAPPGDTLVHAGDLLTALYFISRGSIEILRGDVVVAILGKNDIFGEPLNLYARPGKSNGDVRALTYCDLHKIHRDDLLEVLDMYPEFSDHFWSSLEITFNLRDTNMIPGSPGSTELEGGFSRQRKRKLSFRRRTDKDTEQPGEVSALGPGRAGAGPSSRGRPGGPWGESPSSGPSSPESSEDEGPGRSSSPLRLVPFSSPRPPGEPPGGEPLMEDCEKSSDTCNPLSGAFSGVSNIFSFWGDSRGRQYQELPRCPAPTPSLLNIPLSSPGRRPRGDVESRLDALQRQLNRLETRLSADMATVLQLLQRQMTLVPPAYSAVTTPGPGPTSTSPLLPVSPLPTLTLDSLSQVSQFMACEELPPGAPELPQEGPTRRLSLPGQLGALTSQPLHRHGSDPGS

Take `CC(C)C[C@H](NC(=O)[C@H](Cc1cscn1)NC(=O)CN1CCOCC1)C(=O)N[C@@H](Cc1ccccc1)C(=O)N[C@@H](CC(C)C)C(=O)[C@@]1(C)CO1`: the half-life at 1 µM was 0.243 min in [1]; 1.36 min in [3]; 0.211 min in [9]; 1.07 min in series [15]; 1.1 min in series [16]. Besides, the T/C in series [2] came to 37.6%; in series [14], 49.5%. Besides, the microsomal CLint at 1 µM in [4] was 5710 µL/min/mg; in series [6], 1300 µL/min/mg; in series [7], 1020 µL/min/mg; in series [8], 1250 µL/min/mg; in series [12] it was 6560 µL/min/mg. The Ratio in series [5] is 4. Further, the figures for the IC50 in series [10], in series [13] and in series [17] were 36.8 nM, 24.5 nM and 27.7 nM, respectively. In addition, in [11], the “inhibition (INH)” value is “Not Active”.

One may read the half-life as the time in which the quantity being followed falls by half. As usually defined, the T/C is the result in the treated group divided by that in the control group, in per cent. In general, IC50 refers to the midpoint of a concentration-inhibition curve.

(Values after ChEMBL document CHEMBL4393740, “Preparation and biological evaluation of soluble tetrapeptide epoxyketone proteasome inhibitors” (Bioorg Med Chem, 2019).)
